Source: ChEMBL document CHEMBL4706597, “Structure-guided optimization and mechanistic study of a class of quinazolinone-threonine hybrids as antibacterial ThrRS inhibitors” (Eur J Med Chem, 2020)
Converted amounts (≈) assume the structure as drawn. The source made the active and inactive calls. The calls are words filed in the database; no cut-off is given here.

Tests used:
[1] = tested on: Salmonella enterica; experiment: Inhibition of Salmonella enterica Threonyl-tRNA synthetase assessed as reduction in aminoacylation activity at 10 uM using increasing concentration of L-threonine as substrate incubated for 3 hrs by Kinase-glo luminescence assay
Method in brief: (§1)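 Aminoacylation by SeThrRS followed as ATP consumption (Kinase-Glo luminescence) after 3 h at room temperature. Inhibitor held at 10 μM while one substrate (L-Thr, tRNA^Thr or ATP, per line) was raised stepwise to test competition. Other components as in the standard assay.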

[2] = tested on: Salmonella enterica; experiment: Potency index, ratio of IC50 of parent compound to IC50 of compound for inhibition of Salmonella enterica Threonyl-tRNA synthetase assessed as reduction in aminoacylation activity using L-threonine as substrate incubated for 3 hrs by Kinase-glo luminescence assay
[3] = tested on: Salmonella enterica; experiment: Inhibition of Salmonella enterica Threonyl-tRNA synthetase assessed as reduction in aminoacylation activity at 100 uM using L-threonine as substrate incubated for 3 hrs by Kinase-glo luminescence assay relative to control
Method in brief: (§2)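 3 h at room temperature, stopped with Kinase-Glo, luminescence read. Inhibition % = (RLU compound − RLU blank)/(RLU no-enzyme − RLU blank) × 100, at 100 μM compound. IC50 run for compounds above 50% inhibition at 100 μM, fitted as 100/(1+([I]/IC50)^B). Mean of three independent assays.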

[4] = tested on: Salmonella enterica; experiment: Antibacterial activity against Salmonella enterica 87 assessed as reduction in bacterial growth incubated for 18 hrs by CLSI based broth microdilution assay; assay type: functional
Method in brief: (§3)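 Broth microdilution per CLSI; compounds in 2-fold dilutions starting from 256 μg/mL. Defined medium: M9 with 0.4% glucose plus 100 μM of all canonical amino acids. MIC read as growth end point.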

[5] = tested on: Enterococcus faecalis; experiment: Antibacterial activity against Enterococcus faecalis ATCC 29212 assessed as reduction in bacterial growth incubated for 18 hrs by CLSI based broth microdilution assay; assay type: functional; method in brief: as §3
[6] = tested on: Staphylococcus aureus; experiment: Antibacterial activity against Staphylococcus aureus ATCC 29213 assessed as reduction in bacterial growth incubated for 18 hrs by CLSI based broth microdilution assay; assay type: functional; method in brief: as §3
[7] = tested on: Staphylococcus aureus; experiment: Antibacterial activity against methicillin-resistant Staphylococcus aureus R3708 assessed as reduction in bacterial growth incubated for 18 hrs by CLSI based broth microdilution assay; assay type: functional
Method in brief: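 Broth microdilution under CLSI conditions, with 2-fold compound dilutions starting at 256 μg/mL. Medium was M9 with 0.4% glucose, supplemented with 100 μM of all canonical amino acids.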

[8] = tested on: Salmonella enterica; experiment: Binding affinity to Salmonella enterica Threonyl-tRNA synthetase assessed as change in melting temperature at 0.5 mM incubated for 10 mins by SYPRO orange dye-based thermal shift assay
Method in brief: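 SeThrRS 8 μM in 100 mM HEPES pH 7.5, 150 mM NaCl, 4× SYPRO orange, with 0.5 mM compound or 0.5% DMSO blank; 25 °C for 10 min, then ramped 25 to 95 °C at 1 °C/min, fluorescence read every 30 s. Tm fitted from melt curve; ΔTm = with minus without compound; mean of three independent experiments.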

[9] = tested on: Salmonella enterica; experiment: Inhibition of Salmonella enterica Threonyl-tRNA synthetase assessed as reduction in aminoacylation activity at 10 uM using increasing concentration of t-RNAthr as substrate incubated for 3 hrs by Kinase-glo luminescence assay; method in brief: as §1
[10] = Inhibition of Salmonella enterica Threonyl-tRNA synthetase assessed as reduction in aminoacylation activity using L-threonine as substrate incubated for 3 hrs by Kinase-glo luminescence assay; method in brief: as §2
[11] = tested on: Pseudomonas aeruginosa; experiment: Antibacterial activity against Pseudomonas aeruginosa ATCC 27853 assessed as reduction in bacterial growth incubated for 18 hrs by CLSI based broth microdilution assay; assay type: functional; method in brief: as §3
[12] = tested on: Escherichia coli; experiment: Antibacterial activity against Escherichia coli ATCC 25922 assessed as reduction in bacterial growth incubated for 18 hrs by CLSI based broth microdilution assay; assay type: functional; method in brief: as §3
[13] = Binding affinity to Salmonella enterica Threonyl-tRNA synthetase at 200 uM by isothermal titration calorimetry
Method in brief: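 ITC: 20 μM SeThrRS in cell, 200 μM ligand in syringe, both in 20 mM HEPES pH 7.5, 150 mM NaCl. First injection 5 μL, then 24 × 10 μL at 180 s spacing. Ligand-into-buffer isotherm subtracted as baseline; one-site model fit gives Kd, ΔH, ΔS, N.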

[14] = tested on: Salmonella enterica; experiment: Inhibition of Salmonella enterica Threonyl-tRNA synthetase assessed as reduction in aminoacylation activity at 10 uM using increasing concentration of ATP as substrate incubated for 3 hrs by Kinase-glo luminescence assay; method in brief: as §1

For `CN[C@H](C(=O)NC/C=C/Cn1cnc2cc(Cl)c(Cl)cc2c1=O)[C@@H](C)O`, the inhibition [1] was “Active”, the Ratio IC50 [2] was 3 and the inhibition [3] was 100%. For the same molecule, the MIC [4] was 16 µg/mL (≈ 40.1 µM), the MIC [5] was 32 µg/mL (≈ 80.1 µM) and the MIC [6] was 32 µg/mL (≈ 80.1 µM). For the same molecule, the MIC [7] was 32 µg/mL (≈ 80.1 µM), the ΔTm [8] was 28.4 °C and the inhibition [9] was “Active”. It also gave an IC50 [10] of 500 nM, an MIC [11] of 32 µg/mL (≈ 80.1 µM) and an MIC [12] of 16 µg/mL (≈ 40.1 µM). The Kd [13] was 400 nM and the inhibition [14] was “Active”.
Molecule `C[C@@H](O)[C@H](NCCF)C(=O)NC/C=C/Cn1cnc2cc(Cl)c(Cl)cc2c1=O` has an inhibition [3] of 99%, an MIC [4] of 32 µg/mL (≈ 74.2 µM) and an MIC [5] of 32 µg/mL (≈ 74.2 µM). The MIC [6] was 32 µg/mL (≈ 74.2 µM), the MIC [7] was 64 µg/mL (≈ 148 µM) and the ΔTm [8] was 19.1 °C. It also gave an IC50 [10] of 2500 nM, an MIC [11] of 64 µg/mL (≈ 148 µM) and an MIC [12] of 32 µg/mL (≈ 74.2 µM).
For `CCO[C@H](C)[C@H](N)C(=O)NC/C=C/Cn1cnc2cc(Cl)c(Cl)cc2c1=O`, the inhibition [3] was 4% and the ΔTm [8] was 0.2 °C.
With `N[C@@H](CO)C(=O)NC/C=C/Cn1cnc2cc(Cl)c(Cl)cc2c1=O` the inhibition [3] was 2% and the ΔTm [8] was 0.6 °C.
With `C[C@H](O)[C@@H](N)C(=O)NC/C=C/Cn1cnc2cc(Cl)c(Cl)cc2c1=O` the inhibition [3] was 6% and the ΔTm [8] was 0.6 °C.
`C[C@@H](O)[C@H](NCC#N)C(=O)NC/C=C/Cn1cnc2cc(Cl)c(Cl)cc2c1=O` gave an inhibition [3] of 93%, a ΔTm [8] of 18.8 °C and an IC50 [10] of 9600 nM.
For `C[C@@H](O)[C@H](N)C(=O)NS(=O)(=O)c1cccc(-c2ccc3[nH]ncc3c2)c1`, the MIC [4] was > 256 µg/mL, the MIC [5] was > 256 µg/mL and the MIC [6] was > 256 µg/mL. For the same molecule, the MIC [7] was > 256 µg/mL, the MIC [11] was > 256 µg/mL and the MIC [12] was > 256 µg/mL.
`CN[C@H](CC(C)C)C(=O)N[C@H]1C(=O)N[C@@H](CC(N)=O)C(=O)N[C@H]2C(=O)N[C@H]3C(=O)N[C@H](C(=O)N[C@H](C(=O)O)c4cc(O)cc(O)c4-c4cc3ccc4O)[C@H](O)c3ccc(c(Cl)c3)Oc3cc2cc(c3O[C@@H]2O[C@H](CO)[C@@H](O)[C@H](O)[C@H]2O[C@H]2C[C@](C)(N)[C@H](O)[C@H](C)O2)Oc2ccc(cc2Cl)[C@H]1O` [VANCOMYCIN] gave an MIC [5] of 2 µg/mL (≈ 1.38 µM).
In the case of `O=C1CC[C@@H](C(=O)NC/C=C/Cn2cnc3cc(Cl)c(Cl)cc3c2=O)N1`, the inhibition [3] is reported as 5% and the ΔTm [8] is reported as -0.4 °C.
`O=C(CC1NCCCC1O)Cn1cnc2cc(Br)c(Cl)cc2c1=O` (stereo unspecified) [HALOFUGINONE] showed an inhibition [3] of 4%, an MIC [4] of 64 µg/mL (≈ 154 µM) and an MIC [5] of 128 µg/mL (≈ 309 µM). It also gave an MIC [6] of 64 µg/mL (≈ 154 µM), an MIC [7] of 64 µg/mL (≈ 154 µM) and a ΔTm [8] of -1.5 °C. It also gave an MIC [11] of 64 µg/mL (≈ 154 µM) and an MIC [12] of 128 µg/mL (≈ 309 µM).
Work on `O=C1CC[C@H](C(=O)NC/C=C/Cn2cnc3cc(Cl)c(Cl)cc3c2=O)N1` yielded an inhibition [3] of 0% and a ΔTm [8] of -0.2 °C.
In the case of `CC(C)N[C@H](C(=O)NC/C=C/Cn1cnc2cc(Cl)c(Cl)cc2c1=O)[C@@H](C)O`, the inhibition [3] is reported as 63%, the ΔTm [8] is reported as 14.1 °C and the IC50 [10] is reported as 49300 nM.
With `C=CCN[C@H](C(=O)NC/C=C/Cn1cnc2cc(Cl)c(Cl)cc2c1=O)[C@@H](C)O` the inhibition [3] was 100%, the ΔTm [8] was 22.1 °C and the IC50 [10] was 1200 nM.
Work on `CC(C)(O)[C@H](N)C(=O)NC/C=C/Cn1cnc2cc(Cl)c(Cl)cc2c1=O` yielded an inhibition [3] of 0% and a ΔTm [8] of 0.9 °C.
`CCN[C@H](C(=O)NC/C=C/Cn1cnc2cc(Cl)c(Cl)cc2c1=O)[C@@H](C)O` showed an inhibition [3] of 100%, an MIC [4] of 32 µg/mL (≈ 77.4 µM) and an MIC [5] of 32 µg/mL (≈ 77.4 µM). For the same molecule, the MIC [6] was 64 µg/mL (≈ 155 µM), the MIC [7] was 32 µg/mL (≈ 77.4 µM) and the ΔTm [8] was 22.5 °C. It also gave an IC50 [10] of 960 nM, an MIC [11] of 32 µg/mL (≈ 77.4 µM) and an MIC [12] of 16 µg/mL (≈ 38.7 µM).
For `CC1(C)S[C@@H]2[C@H](NC(=O)[C@H](N)c3ccccc3)C(=O)N2[C@H]1C(=O)O` [AMPICILLIN], the MIC [4] was 1 µg/mL (≈ 2.86 µM), the MIC [11] was 0.5 µg/mL (≈ 1.43 µM) and the MIC [12] was 1 µg/mL (≈ 2.86 µM).
